This passage reports cytotoxicity results from ChEMBL document CHEMBL4513216, “Probing the Open Global Health Chemical Diversity Library for Multistage-Active Starting Points for Next-Generation Antimalarials” (ACS Infect Dis, 2020).

The structures appear in SMILES notation.

A short description of the data set: Toxicity liver stage against HepG2, at 10uM. Format: cell-based. Also noted: test concentration 10 uM, cell line HepG2-A16-CD81EGFP. Conditions: human, HepG2-A16-CD81EGFP cells; read-out: INHIBITION
In outline:
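Uninfected HepG2-A16-CD81EGFP cells, 3 × 10^3 per well, 1536-well, plated on prespotted compound at 10 μM final, parasite-free screening media added to match infected plates; puromycin 10 μM positive, DMSO 0.5% negative; run in parallel with 48 h PbLuc assay at 37 °C, 5% CO2; viability by CellTiter-Glo luminescence, normalized to controls.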

Consider `CC(C)N(C)CC(=O)Nc1nccn1Cc1ccccc1Cl`, for which the cytotoxicity at 10 µM was found to be 0.0646%.

Consider `CC(=O)N1CC(C)CN(C(=O)c2cscn2)c2ccccc21` (configuration not stated), for which the cytotoxicity at 10 µM is 1.98%.

Turning to `Cc1cccc(OC2CCN(c3ccc(C#N)cn3)CC2)n1`, the cytotoxicity at 10 µM amounted to 15.5%.

With `O=S(=O)(Cc1ccccc1)NCC1CCN(c2cnccn2)CC1`, the cytotoxicity at 10 µM was 14.4%.

As for `N#CCCN(Cc1ccccn1)C(=O)Nc1cccnc1`, the cytotoxicity at 10 µM is 0.525%.

Take `COCc1ncc(CN2CC(Oc3c(C)cccc3C)C2)cn1`: the cytotoxicity at 10 µM stood at 5.12%.

For `CCCN(CC(=O)OC)C(=O)c1sc(C)nc1C`, the cytotoxicity at 10 µM was -2.42%.

For the compound `COCc1nc(CNC2CCSCC2)no1`, the cytotoxicity at 10 µM is -9.87%.

On to `CCOc1nnc(CN(CC)CC(=O)NC(C)(C)C)s1`, for which the cytotoxicity at 10 µM was -13.7%.

As to `CCOC(=O)CCC(=O)N1CCC(Oc2ccc(C(F)(F)F)cn2)CC1`, the cytotoxicity at 10 µM is 11.6%.

As to `Cn1nccc1-c1cncc(C2CCCN(S(C)(=O)=O)C2)n1` (configuration not stated), the cytotoxicity at 10 µM worked out at 6.62%.

In the case of `CC(=O)N1CCC(C(=O)Nc2nc(C3CC3)cs2)CC1`, the cytotoxicity at 10 µM is -3.28%.

On to `Cc1nn(C)c2nc(NCCOCCO)sc12`, for which the cytotoxicity at 10 µM is -5%.

Turning to `Cc1nn(C)c(C)c1CN1CCN(CC2(O)CCCN(C)C2)CC1` (configuration not stated), the cytotoxicity at 10 µM was 9.07%.

Regarding `COc1ncccc1C(=O)NCCn1cnc(C)cc1=O`, the cytotoxicity at 10 µM was -0.37%.

In the case of `CNS(=O)(=O)c1ccc(C(=O)NCCc2ccccn2)cc1`, the cytotoxicity at 10 µM was -3.81%.

`CC(C)n1cnnc1CN(C)Cc1ccoc1`: the cytotoxicity at 10 µM amounted to 3.15%.

On to `COc1ccc(C(=O)Nc2cccc(SC)c2)c(OC)n1`, for which the cytotoxicity at 10 µM was 13.2%.

As for `CC(=O)NC[C@@H]1C=C(C)[C@H](CC(=O)NCCN(C)C)C[C@H]1C(C)C`, the cytotoxicity at 10 µM stood at 0.939%.

Consider `Cc1ccoc1C(=O)NC1CCN(Cc2ccccc2C#N)CC1`, for which the cytotoxicity at 10 µM is -3.51%.

Regarding `Cc1cc(C[C@@H]2CCC[C@H]2NCc2c[nH]nc2-c2ccccc2)on1`, the cytotoxicity at 10 µM was -14%.

Regarding `Nc1nccc(N[C@H]2CN(CC(=O)NC3CCCCC3)C[C@@H]2C2CC2)n1`, the cytotoxicity at 10 µM was -0.208%.

On to `CN1CCN(C(=O)c2nnc3ccc(Cl)cc3n2)CC1`, for which the cytotoxicity at 10 µM came to 6.28%.

As to `CNCCCNc1nc(C2CCCC2)nc2c1cnn2C`, the cytotoxicity at 10 µM is 6.63%.

As for `CN(C)c1ccc(C2CC(=O)Nc3c2cnn3Cc2ccco2)cc1` (configuration not stated), the cytotoxicity at 10 µM was -3.08%.

On to `CNC(=O)N1CC[C@@H]2CN(Cc3ccccc3)S(=O)(=O)[C@@H]2CC1`, for which the cytotoxicity at 10 µM was -96.6%.

As for `Cc1ccc(OCCCNC(=O)CN(C)c2ccc(C#N)cn2)cc1`, the cytotoxicity at 10 µM was 4.01%.

`Cc1cc(N2CCOC(c3ccc(N(C)C)cn3)C2)nc(N)n1` (configuration not stated): the cytotoxicity at 10 µM was 5.62%.

In the case of `Cc1ccc([C@]2(O)CC[C@H]3CN(Cc4cc(C)c(O)c(C)c4)C[C@H]32)nc1`, the cytotoxicity at 10 µM is -6.72%.

For the compound `Cc1ccc(C(=O)N2CC[C@H](Oc3cccnc3C)[C@@H](O)CC2)s1`, the cytotoxicity at 10 µM is -5.58%.

Turning to `CCS(=O)(=O)c1ccc2oc([C@H]3CCN(Cc4ccncc4)C3)nc2c1`, the cytotoxicity at 10 µM is 23.7%.

On to `O=c1[nH]cc(Nc2ccc(Cl)cc2)c(=O)[nH]1`, for which the cytotoxicity at 10 µM turned out to be 18.4%.

For the compound `Cc1ccc(N2CCc3sc(C(=O)N4CCOCC4)cc32)nn1`, the cytotoxicity at 10 µM is -0.142%.

For `COCCN1C[C@H]2CCC[C@@H](CNc3ncccn3)[C@H]2C1`, the cytotoxicity at 10 µM is -112%.

For the compound `Cc1nc(CN2CCCC(N(C)c3cnc4ccccc4n3)C2)no1` (configuration not stated), the cytotoxicity at 10 µM is -14.6%.

Take `c1ccc(-n2cc(CNC3CCc4ncnn4C3)nn2)cc1` (configuration not stated): the cytotoxicity at 10 µM is -4.01%.

Take `COc1ccccc1CC(=O)N1CCC(NCc2ccncc2)CC1`: the cytotoxicity at 10 µM was -9.69%.

As for `COc1cc(N2C[C@H]3OCC[C@H]3[C@H](C(=O)N3CCCC3)C2)ncn1`, the cytotoxicity at 10 µM turned out to be 4.99%.

For the compound `O=C(COC1CCCC1)NS(=O)(=O)c1ccc2c(c1)OCCCO2`, the cytotoxicity at 10 µM is -15.3%.

With `CC(C)N1CCc2[nH]nc(C(=O)N3CCOCC3)c2C1`, the cytotoxicity at 10 µM is -1.6%.

For the compound `O=C(c1ccnc(N2CCOC(c3ccc(Cl)cc3)C2)c1)N1CCCC1` (configuration not stated), the cytotoxicity at 10 µM is -1.8%.

With `Cc1nn(C)cc1-c1cc(-c2cn(C)nc2C)n(CC(=O)NC2CC2)n1`, the cytotoxicity at 10 µM was 4.46%.

Regarding `O=C1NCCN(C(=O)c2cn3ccsc3n2)C1c1cccc(F)c1` (configuration not stated), the cytotoxicity at 10 µM is -5.18%.

In the case of `O=C(NCCC(O)c1ccco1)c1ccccc1Br` (configuration not stated), the cytotoxicity at 10 µM stood at 0.957%.

Regarding `COc1cc(NC(=O)N2CCCC2c2nncn2C)ccc1Br` (configuration not stated), the cytotoxicity at 10 µM turned out to be 5.67%.

As to `c1c(CN2CCCCC2)nc2n1CCN(CC1CC1)C2`, the cytotoxicity at 10 µM was -113%.

Consider `Cc1cc(C)c2nc(CN3CCOCC(O)C3)cc(O)c2c1` (configuration not stated), for which the cytotoxicity at 10 µM is -3.89%.

For `CC(=O)N1CC2(CCNCC2)c2cc(C)ccc21`, the cytotoxicity at 10 µM was -73.2%.

Consider `CN(C)c1cccc(C(=O)N2CCc3ccc(=O)[nH]c3CC2)c1`, for which the cytotoxicity at 10 µM stood at 9.23%.

For `O=C(NCc1ccco1)[C@H]1C[C@@H]2CCN(c3cccc(F)c3)C[C@H]2O1`, the cytotoxicity at 10 µM was found to be 8.68%.

In the case of `Cc1nn(-c2ccc(F)cc2)c2[nH]nc(N)c12`, the cytotoxicity at 10 µM came to 13.6%.

Consider `CNC(=O)C1Cn2ccnc2C2(CCN(C(=O)CC3CCCC3)CC2)O1` (configuration not stated), for which the cytotoxicity at 10 µM is -145%.

With `CCOC(=O)[C@]12CCCN(Cc3nccs3)C[C@H]1CN(CCOC)C2`, the cytotoxicity at 10 µM worked out at 1.36%.

For `CC(=O)NCCCOc1c(C)cccc1Cl`, the cytotoxicity at 10 µM turned out to be 0.238%.

On to `O=C(NCC1CCN(CCc2ccccc2)C1)c1cc(Cl)c[nH]1` (configuration not stated), for which the cytotoxicity at 10 µM came out at 10%.

Turning to `Cc1cc(NC(=O)CN2CCCC(Cn3nc(C)nc3C)C2)n(C)n1` (configuration not stated), the cytotoxicity at 10 µM is -9.54%.

`CC(=O)Cc1c(C)nn(-c2cncc(C(N)=O)c2)c1C`: the cytotoxicity at 10 µM is -17.5%.

Take `Cc1ccc(CN(C)C(=O)CN2CCCC2c2cnn(C)c2)o1` (configuration not stated): the cytotoxicity at 10 µM was -1.69%.

With `Cc1cccc(OCCSCCn2nc3ccccn3c2=O)c1`, the cytotoxicity at 10 µM came out at 6.47%.

As to `CCN1CCCC1Cn1ccc2c(OC)c(OC)ccc2c1=O` (configuration not stated), the cytotoxicity at 10 µM is -2.78%.

In the case of `O=C(Cn1nc(-c2ccc(F)cc2)oc1=O)NCc1ccncc1`, the cytotoxicity at 10 µM is -9.21%.

As to `Cc1nc[nH]c1C(=O)N1CCCC2(C1)C(=O)N(C)c1ccccc12` (configuration not stated), the cytotoxicity at 10 µM was -6.01%.

On to `O=C(CN1C=Nc2ccccc2S1(=O)=O)NCC1CC1`, for which the cytotoxicity at 10 µM is -10.2%.

As for `CC1CCC(NC(=O)Nc2ccc(CC(=O)N(C)C)cc2)CC1` (configuration not stated), the cytotoxicity at 10 µM amounted to 3.85%.

Consider `NC(=O)c1cn[nH]c1C1CCCN1C(=O)c1ccccn1` (configuration not stated), for which the cytotoxicity at 10 µM was 0.893%.

In the case of `Cn1cc(CNC2CC3(CCN(CC4CC4)CC3)c3ccccc32)cn1` (configuration not stated), the cytotoxicity at 10 µM is -8.22%.

Regarding `CCC1CCCCN1C(=O)CCn1cnc2sccc2c1=O` (configuration not stated), the cytotoxicity at 10 µM was -9.79%.

`CC(CCc1ccccc1)NC(=O)CNCCCN(C)C` (configuration not stated): the cytotoxicity at 10 µM was -3.83%.

Consider `COc1cc(N2CC[C@@H]3O[C@H](C(=O)NCC4CC4)C[C@@H]32)ncn1`, for which the cytotoxicity at 10 µM worked out at 10.7%.

`Cc1ccn(CCNc2ncnc3c2CCN(c2cnccn2)CC3)n1`: the cytotoxicity at 10 µM was -1.81%.

`Cc1ccc(S(=O)(=O)N2CSCC2C(=O)NCC(F)(F)F)cc1C` (configuration not stated): the cytotoxicity at 10 µM was -0.855%.

On to `O=C(c1ccc[nH]1)N1CCc2c(COCC3CC3)cncc2C1`, for which the cytotoxicity at 10 µM is 5.71%.

In the case of `O=C(Nc1ccccc1)C1CN(Cc2cccs2)CC12CCOCC2` (configuration not stated), the cytotoxicity at 10 µM was determined as 3.09%.

In the case of `COc1ccc2c(ccn2CC(=O)Nc2n[nH]c(CC(C)C)n2)c1`, the cytotoxicity at 10 µM is -6.19%.

Regarding `c1nc2c(c(N3CCOCC3)n1)CCNCC2`, the cytotoxicity at 10 µM was -2.36%.

For `CCC(CO)N(Cc1ccccn1)C(=O)c1ccc(F)c(F)c1` (configuration not stated), the cytotoxicity at 10 µM was -0.273%.

As to `CC(=O)Nc1nc(C(=O)N2CCCC2c2noc(C3CC3)n2)cs1` (configuration not stated), the cytotoxicity at 10 µM was -10.5%.

For `COc1cccc(OCC(=O)N2CCOc3ccncc32)c1`, the cytotoxicity at 10 µM was 7.68%.

Turning to `CC(C)c1nccn1C1CCCN(C(=O)c2ccc3c(c2)COC3)C1` (configuration not stated), the cytotoxicity at 10 µM came to 3.19%.

With `COc1ccc(CNC[C@H]2COCc3nc4cc(F)ccc4n32)cn1`, the cytotoxicity at 10 µM stood at 0.734%.

As to `CN(C)c1nccc(C2CN(c3cnccn3)CCO2)n1` (configuration not stated), the cytotoxicity at 10 µM came out at 7.95%.

In the case of `O=C(O)c1ccc(F)c(S(=O)(=O)Nc2ccc(-n3cccn3)c(Cl)c2)c1`, the cytotoxicity at 10 µM came to 2.24%.

For `COc1ccc(C(C)NCCc2ccc(NC(C)=O)cc2)cc1F` (configuration not stated), the cytotoxicity at 10 µM was determined as 6.75%.

`O=C(C1CCOC1)N1CCC2(CC1)COCCN(Cc1ccncc1)C2` (configuration not stated): the cytotoxicity at 10 µM is -86%.

In the case of `CN(C)C(CNCc1nc(-c2ccsc2)no1)c1cccc(F)c1` (configuration not stated), the cytotoxicity at 10 µM came out at 12.9%.

As to `Cc1ccc(C)c(OCC(O)CN(C)CC(=O)Nc2cc(C)on2)c1` (configuration not stated), the cytotoxicity at 10 µM was -14.4%.

As for `CC(=O)N1CCC(Oc2ccc(C#N)cn2)CC1`, the cytotoxicity at 10 µM was -17.3%.

With `COc1ccc(C#N)cc1CSCCN1CCOCC1`, the cytotoxicity at 10 µM is 6.14%.

As for `COC(=O)c1cccc(C2CNCCN2C)c1` (configuration not stated), the cytotoxicity at 10 µM amounted to 0.5%.

`CC(C)N(C)S(=O)(=O)N(C)Cc1cnn(C)c1`: the cytotoxicity at 10 µM is 7.2%.

Consider `FC(F)(F)Cn1cc(NCc2cscn2)cn1`, for which the cytotoxicity at 10 µM was -8.51%.

`Cc1cnn(C2CN(CC(=O)N(C)Cc3ccc(C)o3)C2)c1`: the cytotoxicity at 10 µM is -15.9%.

Take `COc1ccc(S(=O)(=O)N2C[C@H](OC)[C@]3(CCCO3)C2)cc1`: the cytotoxicity at 10 µM was 1.64%.

With `Fc1ccc2[nH]c3c(c2c1)CCN1C(c2ccncc2)N2CCC31CC2` (configuration not stated), the cytotoxicity at 10 µM amounted to 4.67%.

Consider `Cc1nc(C(C)NC(=O)c2cn(CCC3CCCCC3)nn2)n[nH]1` (configuration not stated), for which the cytotoxicity at 10 µM came to 9.21%.

Regarding `CC(=O)N1CCCN(C(=O)NCc2cc[nH]n2)CC1`, the cytotoxicity at 10 µM is -6.44%.

As to `COC(=O)CCCN(C)C(c1cccnc1)c1ccc(F)cc1F` (configuration not stated), the cytotoxicity at 10 µM was -0.665%.
